From paper PMC7383777 (Pediatric Diabetes, 2020) come the findings set out here.

This data set is classed as in vivo, human. The settings on record: for Glucose intervention needed, subjects: between 2 and 6 hours postdose. The procedure, abridged:
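Randomized crossover: single s.c. pen dose of test or comparator insulin (100 U/mL) at two visits 3–22 days apart. Subjects were hospitalised 12 h and fasted to 6 h. AEs were treatment-emergent if onset was ≤7 days postdose. Hypoglycaemia followed ADA/ISPAD definitions, confirmed by meter PG <56 mg/dL and counted up to the next insulin or 16 h. Glucose was given below 56 mg/dL or at investigator discretion.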

Where [1] appears, read: across the three age groups, 0.2 U/kg s.c. single dose.

Read-outs that look alike come from different tables or passages of the source.

For the substance insulin aspart [IAsp], under setting [1], the Safety and tolerability entry was “safe and well tolerated”. Besides, the “Serious AEs” value under setting [1] is “No serious AEs were observed”. The Severe hypoglycemic episodes entry under setting [1] was “No severe hypoglycemic episodes were reported”. Besides, where the note is “adults, N = 15, 0.2 U/kg s.c. single dose”, the “Confirmed hypoglycemic episodes (PG below 56 mg/dL), number” value is “three”. Besides, the “Glucose intervention needed, subjects” value reads like this: (adults) “three”; (all age groups) “seven”; (children) “three”.
